Like-named read-outs stand apart in the source and are kept apart here. Where a SMILES comes first, the peptide text is derived from it. [ ]: non-standard residue; d: D form. The star is where a group is joined. Sta = CC(C)C[C@H](N)[C@@H](O)CC(=O)O; Isovaleryl = CC(C)CC(=O)*; CH2Cl = ClC*
Legend:
[1] = tested on: HLA-I presentation of M. tuberculosis epitopes by H37Rv-eGFP-infected DCs; experiment: cells; assay type: cell-based, human; conditions: for inhibition at 10 µg/mL: Homo sapiens, T-cell
[2] = molecular target: Purified 20S immunoproteasomes (Homo sapiens, UniProt P28062+P28065+P40306); experiment: In vitro proteasome digestion of CFP10_2–21; assay type: biochemical; conditions: epoxomicin 1 μM, 20 h, 37°C
DCs = experiment: Toxicity of inhibitor to DCs; assay type: cell-based; conditions: human DCs
In short: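 Human DCs were derived from leukapheresis PBMCs. Adherent PBMCs were cultured 5 d with GM-CSF (10 ng/ml) and IL-4 (10 ng/ml) in RPMI 1640 with 10% pooled human serum, 4 mM L-glutamine and gentamicin (50 μg/ml).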

[3] = tested on: CD8^+ T cells present in PBMCs; conditions: PBMCs of the donor from whom the clone was derived; cited from earlier work
TAP = molecular target: T1, TAP (Homo sapiens, UniProt Q03518+Q03519); experiment: ICP47-mediated TAP inhibition, intracellular IFN-γ staining of T cell clones; assay type: cell-based; conditions: adenovirus-ICP47-transduced DCs pulsed with 0.25–1 μg/ml cognate peptides
T1 sequence (Q03518 1-748): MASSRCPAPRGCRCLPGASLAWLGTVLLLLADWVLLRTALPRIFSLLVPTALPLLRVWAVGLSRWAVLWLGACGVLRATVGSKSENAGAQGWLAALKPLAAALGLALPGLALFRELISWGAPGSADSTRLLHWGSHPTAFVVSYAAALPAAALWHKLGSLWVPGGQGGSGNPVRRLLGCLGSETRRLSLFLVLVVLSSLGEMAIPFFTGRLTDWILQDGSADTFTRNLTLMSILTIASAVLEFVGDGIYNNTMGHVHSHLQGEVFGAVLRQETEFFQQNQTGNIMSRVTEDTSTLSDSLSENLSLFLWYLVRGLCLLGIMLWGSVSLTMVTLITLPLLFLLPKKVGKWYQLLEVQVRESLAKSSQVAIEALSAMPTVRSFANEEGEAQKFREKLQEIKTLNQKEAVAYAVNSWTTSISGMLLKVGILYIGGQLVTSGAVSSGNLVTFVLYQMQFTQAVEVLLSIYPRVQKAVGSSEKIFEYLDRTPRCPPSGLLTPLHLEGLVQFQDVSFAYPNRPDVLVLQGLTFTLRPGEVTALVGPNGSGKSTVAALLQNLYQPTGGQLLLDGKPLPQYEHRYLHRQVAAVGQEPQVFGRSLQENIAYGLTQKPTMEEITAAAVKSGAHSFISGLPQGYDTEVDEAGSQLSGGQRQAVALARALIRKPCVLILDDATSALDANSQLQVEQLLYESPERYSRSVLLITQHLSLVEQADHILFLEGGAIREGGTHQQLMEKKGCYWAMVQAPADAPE
T1 sequence (Q03519 1-686): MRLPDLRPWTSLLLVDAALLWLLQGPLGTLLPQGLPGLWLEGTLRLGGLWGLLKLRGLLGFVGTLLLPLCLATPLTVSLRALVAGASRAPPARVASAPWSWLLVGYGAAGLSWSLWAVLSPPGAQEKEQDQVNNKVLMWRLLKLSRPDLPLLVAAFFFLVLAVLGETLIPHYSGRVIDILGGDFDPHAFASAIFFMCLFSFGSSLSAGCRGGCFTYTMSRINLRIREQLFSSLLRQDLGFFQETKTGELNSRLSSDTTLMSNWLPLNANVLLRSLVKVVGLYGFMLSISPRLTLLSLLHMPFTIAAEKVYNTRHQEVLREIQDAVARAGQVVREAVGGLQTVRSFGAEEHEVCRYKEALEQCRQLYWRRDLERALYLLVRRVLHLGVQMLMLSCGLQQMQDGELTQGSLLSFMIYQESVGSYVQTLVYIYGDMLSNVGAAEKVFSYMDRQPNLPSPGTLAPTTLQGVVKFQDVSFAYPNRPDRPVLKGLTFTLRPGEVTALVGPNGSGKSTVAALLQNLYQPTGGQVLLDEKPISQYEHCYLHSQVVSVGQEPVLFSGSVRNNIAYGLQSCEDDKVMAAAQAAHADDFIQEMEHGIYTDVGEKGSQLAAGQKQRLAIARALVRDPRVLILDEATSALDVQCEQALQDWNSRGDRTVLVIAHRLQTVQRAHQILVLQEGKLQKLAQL

[4] = […], AAF-CMK at highest possible nontoxic dose, data not shown
[5] = cycloheximide 10 μg/ml, […], Fig. 5

Compound: C[C@H](N)C(=O)N[C@@H](C)C(=O)N[C@@H](Cc1ccccc1)C(=O)CCl [AAF-CMK] (H-Ala-Ala-Phe-CH2Cl)
- Effect on presentation of the EsxJ24–34 or CFP10_75–83 epitope [1, 4]: no effect

Compound: CO/C1=C\C(C)=C\[C@@H](C)[C@@H](O)[C@@H](C)C/C(C)=C/C=C/[C@H](OC)[C@@H]([C@@H](C)[C@@H](O)[C@H](C)[C@@]2(O)C[C@@H](O)[C@H](C)[C@@H](C(C)C)O2)OC1=O [Bafilomycin, bafilomycin]
- Effect on presentation of all of the epitopes examined ([1]; […], BFA 0.1 μg/ml, bafilomycin 0.2 μM, Fig. 1): did not significantly inhibit

Compound: C[C@@H]1C[C@@H]([C@H](O)CC2CC(=O)NC(=O)C2)C(=O)[C@@H](C)C1 [Cycloheximide, cycloheximide]
- inhibition at 10 µg/mL ([1]; read-out: Inhibition of presentation of epitope CFP10_2–12): > 70%
- inhibition at 10 µg/mL ([1]; read-out: Inhibition of presentation of epitope EsxJ24–34): > 70%
- Effect on presentation of the HLA-E–presented epitope [1, 5]: enhanced presentation
- Effect on presentation of the epitope CFP10_2–9 [1, 5]: only slightly inhibited

Compound: CC[C@H](C)[C@H](NC(=O)[C@H]([C@@H](C)CC)N(C)C(C)=O)C(=O)N[C@H](C(=O)N[C@@H](CC(C)C)C(=O)[C@@]1(C)CO1)[C@@H](C)O [Epoxomicin, epoxomicin]
- Effect on presentation of CFP10_2–9 and Ag85B144–153 epitopes ([1]; epoxomicin 1–10 μM, […], Fig. 2): ablated
- Effect on amount of CFP10_2–11 generated from CFP10_2–21 by proteasomes ([2]; IFN-γ ELISPOT and LC-MS): drastically reduced
- Effect on generation of CFP10_2–12 from CFP10_2–21 by proteasomes ([2]; detectible by T cell assay but not LC-MS): enhanced the generation
- Highest dose that was nontoxic to DCs (DCs): 10 µM

Compound: CCN(CC)CCCC(C)Nc1ccnc2cc(Cl)ccc12 (stereo not shown) [chloroquine]
- Effect on presentation of the EsxJ24–34 or CFP10_75–83 epitope [1]: neither of these epitopes was inhibited

Compound: CC(=O)N[C@@H](CC(C)C)C(=O)N[C@@H](CC(C)C)C(=O)N[C@H](C=O)CCCNC(=N)N [leupeptin]
- Effect on presentation of the EsxJ24–34 or CFP10_75–83 epitope [1, 4]: did not block

Compound: CC(C)CC(=O)N[C@H](C(=O)N[C@H](C(=O)N[C@@H](CC(C)C)[C@@H](O)CC(=O)N[C@@H](C)C(=O)N[C@@H](CC(C)C)[C@@H](O)CC(=O)O)C(C)C)C(C)C [pepstatin A] (Isovaleryl-VV[Sta]A[Sta]-OH)
- Effect on presentation of the EsxJ24–34 or CFP10_75–83 epitope [1, 4]: did not block

Compound: AEMKTDAA [CFP10_2–9]
- Ex Vivo Frequency of CD8+ T cells present in PBMCs specific for the indicated epitope [3]: 1/102

Compound: EMKTDAATL [CFP10_3–11]
- Ex Vivo Frequency of CD8+ T cells present in PBMCs specific for the indicated epitope [3]: 1/646

Compound: ICP47: HSV-1–encoded protein, prevents peptide binding to cytosolic face of TAP; expressed from an adenovirus vector
- Effect on presentation of cognate peptide to CD8+ T cell clones (TAP): no effect
